Reference: ChEMBL document CHEMBL2177013, “Synthesis and biological evaluation of tylophorine-derived dibenzoquinolines as orally active agents: exploration of the role of tylophorine e ring on biological activity” (J Med Chem, 2012)
Calls of active or inactive are those of the source.

Columns and labels:
[1] = Apparent elimination half life in Sprague-Dawley rat at 3 mg/kg, po by HPLC-MS method; format: ADME, organism-based; design: dose 3 mg/kg, route oral; conditions: in vivo, read-out: betat1/2(app) (converted)
Outline: (§1)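 Male rats (330−380 g, 9−10 weeks), jugular vein cannula implanted 1 day before, fasted. 3 mg/kg given iv or orally (n = 3) in DMA/PEG400 30/70 v/v. Blood (150 μL) drawn at 0, 2, 5 (iv only), 15, 30 min and 1, 2, 4, 6, 8, 12, 24 h; plasma analysed by HPLC-MS; noncompartmental analysis.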

[2] = AUC (0 to infinity) in Sprague-Dawley rat at 3 mg/kg, iv by HPLC-MS method; format: ADME, organism-based; design: time infinity, dose 3 mg/kg, route intravenous; conditions: plasma
Outline: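 Male rats (330−380 g, 9−10 weeks old), jugular vein cannulated 1 day before dosing, fasted; 3 mg/kg iv or oral in DMA/PEG400 (30/70, v/v), n = 3. Blood (150 μL) drawn at 0, 2, 5 (iv only), 15, 30 min and 1, 2, 4, 6, 8, 12, 24 h, kept on ice; plasma analysed by HPLC-MS; noncompartmental analysis.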

[3] = Clearance in Sprague-Dawley rat at 3 mg/kg, iv by HPLC-MS method; format: ADME, organism-based; design: dose 3 mg/kg, route intravenous; conditions: in vivo; outline: as §1
[4] = Apparent elimination half life in Sprague-Dawley rat at 3 mg/kg, iv by HPLC-MS method; format: ADME, organism-based; design: dose 3 mg/kg, route intravenous; conditions: in vivo, read-out: betat1/2(app) (converted); outline: as §1
[5] = Solubility in DMA; format: physicochemical
[6] = system: Murine hepatitis virus; experiment: Antiviral activity against Murine hepatitis virus JHM infected in mouse DBT cells assessed as reduction in N-protein expression at 0.05 to 0.5 uM pre-treated 1 hr before virus infection and measured 24 hrs post infection by immunofluorescent assay; format: functional, organism-based
Outline: (§2)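 DBT cells (2.8 × 10⁵/well) seeded the day before infection in DMEM with 2% FBS. Compound added 1 h before MHV-JHM at MOI 0.005 (virus grown in BNL CL.2 cells). Cytopathic effect viewed by phase contrast and N protein by immunofluorescence at 24 hpi.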

[7] = system: Murine hepatitis virus; experiment: Antiviral activity against Murine hepatitis virus JHM infected in mouse DBT cells assessed as reduction in virus-induced cytopathic effect at 0.05 to 0.5 uM pre-treated 1 hr before virus infection and measured 24 hrs post infection by phase contrast microscopy; format: functional, organism-based; outline: as §2
[8] = system: RAW264.7; experiment: Reduction in LPS/INFgamma-induced COX2 protein expression in mouse RAW264.7 cells incubated for 20 hrs by Western blotting; format: functional, cell-based
Outline: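 LPS/IFNγ-stimulated RAW264.7 cells treated with compound for 20 h. iNOS, COX-2 and GAPDH detected by Western blot; representative of at least three independent experiments.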

[9] = system: A549; experiment: Induction of c-Jun protein accumulation in human A549 cells incubated for 24 hrs by Western blotting; format: functional, cell-based
[10] = system: NCI-H460; experiment: Induction of c-Jun protein accumulation in human NCI-H460 cells incubated for 24 hrs by Western blotting; format: functional, cell-based
[11] = system: NCI-H460; experiment: Down regulation of cyclin A2 expression in human NCI-H460 cells incubated for 24 hrs by Western blotting; format: functional, cell-based
[12] = system: MCF7; experiment: Induction of c-Jun protein accumulation in human MCF7 cells incubated for 24 hrs by Western blotting; format: functional, cell-based
[13] = system: MCF7; experiment: Down regulation of cyclin A2 expression in human MCF7 cells incubated for 24 hrs by Western blotting; format: functional, cell-based
[14] = system: RAW264.7; experiment: Antiinflammatory activity in mouse RAW264.7 cells assessed as inhibition of LPS-induced nitric oxide production incubated for 18 hrs by nitrate/nitrite assay; format: functional, cell-based; conditions: RAW264.7, 18 h
Outline: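 RAW264.7 seeded 65000 cells/well, cultured 24 h, then medium replaced with complete medium containing IFNγ (20 ng/mL)/LPS (5 μg/mL) plus compound at various concentrations for 18 h; nitric oxide measured by Nitrate/Nitrite kit. EC50 as mean of at least three experiments, each in duplicate.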

[15] = Growth inhibition of human HONE1 cells; format: functional
Outline: (§3)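 Cells seeded per well: NUGC-3 4500, HONE-1 6000, MCF-7 6500, NCI-H460 2500, HepG2 10000, A549 5000; A549 grown in RPMI 1640 with 2 g/L NaHCO₃, 2 mM L-glutamine and 10% FBS. GI₅₀ = concentration giving 50% growth inhibition, mean of at least three experiments each in duplicate. Paclitaxel served as positive control.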

[16] = system: NUGC-3; experiment: Growth inhibition of human NUGC3 cells; format: functional; outline: as §3
[17] = system: NCI-H460; experiment: Growth inhibition of human NCI-H460 cells; format: functional; outline: as §3
[18] = system: MCF7; experiment: Growth inhibition of human MCF7 cells; format: functional; outline: as §3
[19] = system: HepG2; experiment: Growth inhibition of human HepG2 cells; format: functional; outline: as §3
[20] = system: Mus musculus; experiment: Toxicity in Nu-Foxn1'nu mouse assessed as effect on motor coordination at 10 mg/kg, po administered once daily on day 1 to 10, day 15 to 19 and day 22 to 26 measured during day 58 to 61 post dose by rotarod test; format: organism-based; design: dose 10 mg/kg, route oral; conditions: in vivo
Outline: (§4)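 Male nude mice already used in the A549 xenograft study (oral dosing, vehicle 25% DMA + 75% PEG400). Groups: vehicle (n = 8), 5 mg/kg (n = 7), 10 mg/kg (n = 8), plus untreated nontumor mice (n = 5). Rota-rod training on day 58, testing on days 59–61, rod accelerating 2 to 30 rpm over 300 s. Read-out was latency to fall, 300 s cutoff.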

[21] = system: Mus musculus; experiment: Toxicity in Nu-Foxn1'nu mouse assessed as effect on motor coordination at 5 mg/kg, po administered once daily on day 1 to 10, day 15 to 19 and day 22 to 26 measured during day 58 to 61 post dose by rotarod test; format: organism-based; design: dose 5 mg/kg, route oral; conditions: in vivo; outline: as §4
[22] = system: Rattus norvegicus; experiment: Antiinflammatory activity against Sprague-Dawley rat assessed as reduction in carrageenan-induced hind paw edema at 5 mg/kg, ip; format: functional; design: scale not given: the % may be the effect or the level left; conditions: route intraperitoneal
Outline: (§5)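 Female Sprague−Dawley rats (193−214 g, 8−9 weeks, n = 5) dosed ip 1 h before subplantar injection of 100 μL 1% carrageenan in saline into the left hind paw. Vehicle group received DMSO (100 μL); indomethacin served as positive control. Inhibition of 30% or more counted as significant.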

[23] = system: Rattus norvegicus; experiment: Antiinflammatory activity against Sprague-Dawley rat assessed as reduction in carrageenan-induced hind paw edema at 3 mg/kg, ip; format: functional; design: scale not given: the % may be the effect or the level left; conditions: route intraperitoneal; outline: as §5
[24] = system: Mus musculus; experiment: Toxicity in human A549 cells xenografted Nu-Foxn1'nu mouse assessed as incidence of overt toxicity at 10 mg/kg, po administered once daily on day 1 to 10, day 15 to 19 and day 22 to 26; format: organism-based; design: dose 10 mg/kg, route oral; conditions: in vivo
Outline: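 Four-week-old male nude mice given 10 million A549 cells subcutaneously in the right flank. At ~60 mm³, randomised to vehicle (25% DMA + 75% PEG400) or oral gavage once daily (n = 8). Mice monitored for overt adverse signs, with body weight tracked.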

[25] = system: A549; experiment: Antitumor activity against human A549 cells xenografted in Nu-Foxn1'nu mouse assessed as reduction in tumor volume at 10 mg/kg, po administered once daily on day 1 to 10, day 15 to 19 and day 22 to 26; format: functional; design: scale not given: the % may be the effect or the level left
Outline: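 Four-week-old male nude mice received 10 million A549 cells sc in the right flank. At ~60 mm³ tumours, mice were randomised (n = 8) and dosed by oral gavage in 25% DMA + 75% PEG400. Volume = a×b²/2. T/C (%) computed from day 1 and day 60 volumes versus vehicle.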

CCN1Cc2c(c3ccc(OC)cc3c3cc(OC)c(OC)cc23)C(O)C1 (stereo not given)
half-life [1]: 11.8 h | AUC(0-inf) [2]: 999 ng·h/mL | clearance [3]: 51.8 mL/min/kg | half-life [4]: 0.8 h | solubility [5]: soluble | Activity [6]: Active | Activity [7]: Active | Activity [8]: Active | Activity [9]: Active | Activity [10]: Active | Activity [11]: Active | Activity [12]: Active | Activity [13]: Active | EC50 [14]: 70 nM | GI50 [15]: 60 nM | GI50 [16]: 30 nM | GI50 [17]: 20 nM | GI50 [18]: 40 nM | GI50 [19]: 40 nM | Activity [20]: Non-toxic | Activity [21]: Non-toxic | Activity [22]: >60% | Activity [23]: >60% | Activity [24]: Non-toxic | Activity [25]: 61%
